PfM18AAP inh: PfM18AAP enzyme inhibition. 1.2% of 290,000 active. AID 1822. recombinant PfM18AAP, H-Glu-NHMec fluorogenic cleavage. inhibition, % at 7.35 µM;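 active = inhibition above the campaign mean inhibition over all tested compounds plus 3 SD, cut at about 28% in these data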;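 note: 0% = plate median of test compound wells and 100% = 2 mM ZnCl2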
p97 inhibitor: blocks human p97 ATPase activity; P55072; recombinant p97 ATPase, Kinase-Glo ATP luminescence, 3 h; inhibition, % at 8 µM; 0.42% of 220,000 active; in the data active = inhibition above about 15%;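 note: 0% = DMSO vehicle and 100% = wells lacking enzyme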
Target sequence (P55072 whole entry, looked up): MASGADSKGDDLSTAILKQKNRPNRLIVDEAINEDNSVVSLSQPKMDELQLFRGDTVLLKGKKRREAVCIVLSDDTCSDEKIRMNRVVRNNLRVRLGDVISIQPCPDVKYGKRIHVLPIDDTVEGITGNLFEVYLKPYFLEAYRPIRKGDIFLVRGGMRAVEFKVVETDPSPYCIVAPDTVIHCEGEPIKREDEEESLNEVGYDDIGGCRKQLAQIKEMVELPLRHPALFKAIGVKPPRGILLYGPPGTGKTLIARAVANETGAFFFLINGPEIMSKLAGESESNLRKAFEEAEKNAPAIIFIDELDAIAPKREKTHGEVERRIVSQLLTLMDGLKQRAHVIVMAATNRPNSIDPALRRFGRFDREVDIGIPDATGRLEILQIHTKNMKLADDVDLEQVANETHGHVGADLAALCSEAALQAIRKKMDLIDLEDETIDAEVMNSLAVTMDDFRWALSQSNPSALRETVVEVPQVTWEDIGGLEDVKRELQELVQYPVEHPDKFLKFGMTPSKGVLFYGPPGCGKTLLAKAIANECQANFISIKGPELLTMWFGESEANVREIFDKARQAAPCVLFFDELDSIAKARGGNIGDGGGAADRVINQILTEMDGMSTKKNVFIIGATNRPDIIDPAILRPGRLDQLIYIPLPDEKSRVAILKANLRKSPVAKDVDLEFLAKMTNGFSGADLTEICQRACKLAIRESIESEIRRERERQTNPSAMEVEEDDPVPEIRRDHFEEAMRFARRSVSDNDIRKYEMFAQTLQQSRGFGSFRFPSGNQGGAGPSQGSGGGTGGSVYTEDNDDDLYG
HCV NS3 hel inh: blocks Hepatitis C virus NS3 helicase unwinding | NS3 helicase DNA unwinding, Cy5 molecular beacon fluorescence | inhibition, % at 10.9 µM | 0.56% of 290,000 active | AID 1800;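 active = inhibition above the mean of all tested compounds plus 3 SD, set per campaign, cut at about 35% in these data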;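 note: 0% = DMSO wells and 100% = thioflavine S control wells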
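Assay system – hepatitis C virus NS3 helicase domain fragment enzyme · Buffer or medium – MOPS pH 6.5, MgCl2, DTT, Tween20, BSA · Reagent – Cy5/quencher beacon DNA duplex and ATP to start · Compound – single 10.9 µM dose · Timing – 1 h at 25 °C · Technique – Cy5 beacon fluorescence read at start and 1 h · Measure – % inhibition of unwinding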
UPR CHOP act: activators of apoptotic arm of unfolded protein response (CHOP) | CHO-CHOP luciferase reporter, UPR activation, luminescence; percent of tunicamycin response over DMSO baseline | activation, % at 10 µM | AID 449763 | 0.34% of 330,000 active;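 active = at 10 µM dose, activation of 40% or more, normalized to positive control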;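 note: 100% = tunicamycin at 10 µg/mL and 0% = DMSO alone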
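measured by = luciferase luminescence | assay system = CHO-CHOP cells, stable luciferase reporter of PERK-eIF2a-CHOP signalling | amount = 500 reporter cells seeded per well | timing = 6 h compound exposure at 37 °C after overnight seeding | controls = positive tunicamycin 10 µg/mL, negative DMSO alone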
UPR XBP1 act: activators of adaptive arm of unfolded protein response (XBP1). activation, % at 20 µM. CHO-XBP1 luciferase reporter, IRE1-XBP1 UPR activation, luminescence; percent of tunicamycin response, DMSO as zero. AID 463104. 0.33% of 330,000 active;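 active = versus positive control, 20 µM dose yields 30% or more activation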;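 note: 100% = tunicamycin at 10 µg/mL and 0% = DMSO only wells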
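Material: CHO cell line with stable XBP1 luciferase reporter; schedule: 16-18 h cell attachment at 37 °C, then 6 h compound exposure; signal: glow luminescence from Steady-Glo reagent; medium: serum-containing F12 medium, 10% FBS; benchmarks: tunicamycin 10 µg/mL and vehicle-only wells; read-out: percent activation relative to tunicamycin reference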
CHOP inh: inhibitors of CHOP induction in ER stress response. inhibition, % at 10 µM. AID 2732. 3.8% of 220,000 active. CHO-K1 CHOP-promoter luciferase, tunicamycin-induced, 15-18 h;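 active = compounds that reduced the stress-induced luciferase reporter signal by more than about 70% of percent inhibition, limit read from the data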;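 note: 0% = tunicamycin plus vehicle and 100% = wells without tunicamycin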
* hit, by the source's call; . = no result shown; ! = not active in a repeat. Sampled rows, rich in hits. Any-hit rate of the full collection: about 4.5%.

SMILES	PfM18AAP inh	p97 inhibitor	HCV NS3 hel inh	UPR CHOP act	UPR XBP1 act	CHOP inh
Cc1ccc(C)c(Nc2cc(C)nc3ccccc23)c1	.	.	.	-2.1	-3.6	.
Cc1ccc(S(=O)(=O)N2CCCC(C(=O)NCc3cccnc3)C2)cc1Cl (stereo unspecified)	-11.8	-11.3	-1.8	-0.2	-1.2	87.6*
O=C1/C(=C\c2cccnc2)CCc2ccccc21	-0.2	5.3	-0.2	-1.5	-5.1	-17.7
O=C1Nc2ccc(S(=O)(=O)N3CCCC3)c3cccc1c23	0.9	3.6	0.4	-1.8	-1.1	5.5
COC(=O)C1=C2SC(C)C(=O)N2C(N)=C(C#N)C1c1cc(OC)c(OC)c(OC)c1 (stereo unspecified)	16.2	4.0	-18.2	-1.1	-2.7	-3.8
O=C(c1ccccc1Oc1ccc(C(F)(F)F)cc1[N+](=O)[O-])N1CCOCC1	4.0	2.0	2.4	-2.9	-2.3	21.3
CC(=O)c1sc2nc(C)cc(C)c2c1N	-8.5	4.1	-3.5	-0.3	0.8	14.9
CCOC(=O)C(=Cc1cc(=O)c(OC)co1)C(=O)OCC	4.7	2.5	-0.2	.	.	108.7*
CC(=O)N1CCN(C(=O)c2cccc(S(=O)(=O)N3CCOCC3)c2)CC1	.	.	.	-0.3	-1.3	.
CC(=O)N1CCN(c2ccc(NC(=S)NC(=O)COc3ccc(C(C)(C)C)cc3)cc2)CC1	-5.5	3.3	-18.9	6.8	-1.4	76.3*
CCOC(=O)n1c(=O)n(Cc2cccc(F)c2)c2ccccc21	-15.1	-2.0	8.0	-1.0	-3.9	18.2
CCN(CC)S(=O)(=O)c1cccc(-c2n[nH]c(=S)n2CC(C)C)c1	15.7	-0.3	4.0	-0.9	2.5	-24.7
COC(=O)c1ccc(OCC(O)CN(CC(C)C)CC(C)C)cc1 (stereo unspecified)	0.9	2.6	-4.5	-1.8	-3.2	87.0*
COC(=O)c1ccc2[nH]c3cccc(/C(=C/c4ccccc4)c4ccccc4)c3c2c1	4.9	.	5.8	3.1	92.5*	.
CCOc1ccc(/C=C2\SC(=S)NC2=O)cc1OC	3.2	5.8	34.5	3.8	1.3	8.1
S=c1[nH]nc(-c2cc(-c3ccccc3)n[nH]2)n1/N=C/c1ccc(Br)s1	6.0	-1.5	18.7	3.4	1.5	-138.3
C=CCOc1nc2c(c(=O)n(C)c(=O)n2C)n1Cc1ccccc1Cl	2.9	1.0	-1.2	-0.6	-0.3	27.8
O=C(Nc1ccc2c(c1)CCC2)Nc1ccccc1F	1.4	.	-7.1	2.5	-2.7	.
CC1C/C(=C/c2ccco2)C(=O)/C(=C/c2ccco2)C1 (stereo unspecified)	14.5	1.2	27.4	5.6	2.2	-9.5
COc1ccccc1CN1CCNC(=O)C1CC(=O)NCC1CCOCC1 (stereo unspecified)	4.1	.	0.0	0.8	-2.1	.
CCn1nc(C(=O)O)c(=O)c2cc3c(cc21)OCO3	8.1	8.0	3.8	-1.3	-4.6	96.1*!
N#Cc1cc2c(nc1SC1CC(=O)N(c3ccccc3)C1=O)CCC2 (stereo unspecified)	-1.4	6.6	3.6	.	.	83.6*
Cc1ccc(NC(=O)Cn2c(=O)oc3cc(S(=O)(=O)N4CCC(C)CC4)ccc32)cc1C	2.5	-8.6	11.6	0.7	-3.5	73.9*
CC(C)c1ccc(S(=O)(=O)/N=C2/C=C(Sc3ncn[nH]3)C(=O)c3ccccc32)cc1	30.6*	22.3*	19.5	.	.	80.9*
COc1ccc(-c2cn[nH]c2-c2ccc(OCc3ccc([N+](=O)[O-])cc3)cc2O)cc1OC	-0.2	5.5	-16.1	-1.6	0.6	67.5
SMILES	PfM18AAP inh	p97 inhibitor	HCV NS3 hel inh	UPR CHOP act	UPR XBP1 act	CHOP inh
CC(=Nc1ccccc1O)c1sc2ccccc2c1O	22.7	6.7	-3.4	6.1	4.4	18.3
COc1ccc(-c2cc(-c3c(O)c(OC)c4occc4c3OC)[nH]n2)cc1	6.4	1.0	-6.9	2.7	2.4	86.2*
O=C1N(Cc2ccc(F)cc2Cl)c2ccccc2C12OCCCO2	-9.6	-8.6	16.6	0.9	7.9	79.7*
Cc1ccc(OCc2ccc(C(=O)Nc3nc4ccccc4n3Cc3ccccc3)o2)c([N+](=O)[O-])c1	1.5	-0.9	5.0	-0.8	1.2	87.9*
O=C1Nc2ccccc2/C1=C\c1cccn1-c1ccc(OC(F)(F)F)cc1	-5.3	-1.3	9.9	0.4	-2.2	93.5*
O=C(O)c1ccc(Nc2nc3c(s2)CCCC3)cc1	10.7	3.1	13.0	-8.9	-6.9	91.2*
Oc1ccc2ccccc2c1C=Nc1ccc(N2CCOCC2)cc1	2.8	-1.9	8.8	3.5	-1.5	78.0*
CCCCNS(=O)(=O)c1ccc2nc(-c3cccnc3)cc(C(=O)NC(C)CC)c2c1 (stereo unspecified)	-1.0	-5.1	7.8	-2.6	-3.0	101.4*
O=S(=O)(Nc1ccc(Cl)cn1)c1ccc2c(c1)OCCO2	.	.	.	-0.2	-3.6	.
O=C1CN(C(=O)C2CCC(=O)N(CCc3ccc(Cl)cc3)C2)CCN1 (stereo unspecified)	0.5	.	1.1	5.3	-2.3	.
C=CCc1ccc(OCC(O)CN2CCc3ccccc3C2)c(OC)c1 (stereo unspecified)	-0.6	.	-32.0	0.9	-3.9	.
CCOC(=O)c1c(NC(=O)CN(CC)CC)sc2c1CCN(C(=O)OCC)C2	-13.2	-5.1	-3.7	0.5	0.2	74.6*
O=C(NC12CC3CC(CC(C3)C1)C2)C1CC(=O)N(c2ccc(Br)cc2)C1 (stereo unspecified)	5.2	-4.1	3.9	0.6	-1.5	70.5*
C/C(=N\N=C(/N)SC1CC(=O)N(c2ccc(Br)cc2)C1=O)c1cccs1 (stereo unspecified)	2.0	2.8	-31.6	-0.5	4.6	87.2*
O=C(NC(NC(=S)Nc1cccc(C(=O)O)c1)C(Cl)(Cl)Cl)OCc1ccccc1 (stereo unspecified)	8.4	-3.0	27.6	1.2	-2.6	-4.7
CN(C)c1nc(C=C(C#N)C#N)c(Cl)n1-c1ccc(F)cc1	12.7	4.8	2.0	.	.	95.7*
O=C(Cc1ccccc1)N/N=C/c1cc(Br)c(Br)o1	3.5	-3.2	-2.3	1.7	3.2	76.1*
Cc1ccc(/C=C2/SC(=S)N(C3CCCCC3)C2=O)o1	23.8	.	27.4	2.5	-1.6	.
CCOC(=O)c1c(C)[nH]c(C(=O)C(C)OC(=O)c2cccc(OCc3c(C)noc3C)c2)c1C (stereo unspecified)	-1.2	-2.4	-22.5	2.1	-0.8	80.2*
CC(C)(C)c1ccc(S(=O)(=O)NCC(=O)Nc2ccc(-c3nc4ccccc4s3)cc2)cc1	-7.1	-1.7	2.8	5.6	-1.7	95.7*
Cc1onc(-c2ccccc2)c1C(=O)N/N=C/c1cccc(O)c1	-1.5	-7.6	12.6	3.0	-2.5	-2.7
COc1ccc(/C=N/NC(=O)c2cccc(C(=O)N/N=C/c3ccc(OC)c(OC)c3)n2)cc1OC	13.8	.	0.5	-1.3	-3.7	.
Cc1ccc(C)c(S(=O)(=O)N/N=C/c2cccnc2)c1	18.2	1.2	-7.4	0.6	-1.5	72.0*
